The IC50 is the concentration that inhibits the measured activity by half. In general, inhibition in vivo refers to how much of the control response was suppressed.

Consider two molecules from ChEMBL document CHEMBL4699631, “Antimalarial and anti-inflammatory activities of new chloroquine and primaquine hybrids: Targeting the blockade of malaria parasite transmission” (Bioorg Med Chem, 2020).

Series [1] deals with Plasmodium falciparum. In words: Antimalarial activity against Plasmodium falciparum CQR (W2 clone) infected in human erythrocyte assessed as reduction in parasite growth incubated for 48 hrs by SYBR assay. The class given is functional, organism-based. In a few lines:
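W2 parasites cultured in A+ human erythrocytes in RPMI 1640 with ALBUMAX II, candle jar, 37 °C. Rings synchronized with sorbitol, then exposed to serial dilutions at 0.5% parasitemia and 2% hematocrit for 48 h at 37 °C. Lysis buffer with SYBR Safe, 30 min in the dark, fluorescence read at ex 485 nm. IC50 from sigmoid curve fit against drug-free control.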

Series [2] in a line: Cytotoxicity against monkey BGM cells assessed as reduction in cell viability incubated for 24 hrs by neutral red dye based assay. The settings on record: chlorocebus aethiops, read-out: MDL50. In a few lines:
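BGM monkey kidney cells grown in RPMI 1640 with 10% heat-inactivated fetal serum and gentamicin, 5% CO2, 37 °C. Cells allowed to adhere for 24 h, then exposed to compounds at 1000–1 μg/mL for 24 h. Neutral red uptake for 3 h, formaldehyde/CaCl2 fix, alcohol-acetic acid elution, absorbance at 540 nm. Viability taken as percent of untreated cells after background subtraction. MLD50 derived from this.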

The nature of series [3]: Selectivity index, ratio of MDL50 for monkey BGM cells to IC50 for Plasmodium falciparum CQR (W2 clone) infected in human Erythrocyte. The class given is toxicity. Put shortly: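 SI calculated as MLD50 in BGM cells (neutral red, 24 h) divided by IC50 against P. falciparum W2 (SYBR, 48 h).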
For series [4], the system named is Plasmodium gallinaceum. In words: Antimalarial activity against Plasmodium gallinaceum vectored in Aedes fluviatilis infected in chicken assessed as reduction in parasite growth at 50 mg/kg, po measured immediately by Giemsa staining based microscopic analysis relative to control. Also on record: scale not given: the % may be the effect or the level left. The class given is functional. Particulars: time 0 hrs. Put shortly:
(§1)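 One-day-old chickens infected intramuscularly with P. gallinaceum-infected erythrocytes; parasitemia and gametocytemia followed by daily Giemsa-stained smears. Chickens with rising parasitemia below 10% fed to starved (12 h) female Ae. fluviatilis (kept 28 °C, 80% humidity) at 0 h (control) and 4 h after dosing (test compound 25–50 mg/kg; PQ 15 mg/kg). Oocyst counts and mosquito infection rates compared with nontreated groups.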

The test system of series [5] is Plasmodium gallinaceum. In words: Antimalarial activity against Plasmodium gallinaceum vectored in Aedes fluviatilis infected in chicken assessed as reduction in parasite growth at 25 mg/kg, po measured immediately by Giemsa staining based microscopic analysis relative to control. The class given is functional. Also on record: scale not given: the % may be the effect or the level left. Particulars: time 0 hrs. Put shortly:
as §1

The subject of series [6] is Plasmodium gallinaceum. As to the kind of experiment: Antimalarial activity against Plasmodium gallinaceum vectored in Aedes fluviatilis infected in chicken assessed as reduction in gametocyte stage at 50 mg/kg, po measured immediately by Giemsa staining based microscopic analysis relative to control. The class given is functional. The settings on record: time 0 hrs. Also on record: scale not given: the % may be the effect or the level left. In a few lines: as §1

The subject of series [7] is Plasmodium gallinaceum. In words: Antimalarial activity against Plasmodium gallinaceum vectored in Aedes fluviatilis infected in chicken assessed as reduction in gametocyte stage at 25 mg/kg, po measured immediately by Giemsa staining based microscopic analysis relative to control. The class given is functional. Also on record: scale not given: the % may be the effect or the level left. The settings on record: time 0 hrs. In a few lines:
as §1

In series [8] the test system is Plasmodium gallinaceum. As to the kind of experiment: Antimalarial activity against Plasmodium gallinaceum vectored in Aedes fluviatilis infected in chicken assessed as reduction in oocyst number at 50 mg/kg, po measured immediately by Giemsa staining based microscopic analysis. The class given is functional. The settings on record: time 0 hrs. Put shortly:
as §1

Series [9] deals with Plasmodium gallinaceum. In words: Antimalarial activity against Plasmodium gallinaceum vectored in Aedes fluviatilis infected in chicken assessed as reduction in oocyst number at 25 mg/kg, po measured immediately by Giemsa staining based microscopic analysis. The class given is functional. Particulars: time 0 hrs. In a few lines: as §1
The test system of series [10] is Plasmodium gallinaceum. As to the kind of experiment: Antimalarial activity against Plasmodium gallinaceum vectored in Aedes fluviatilis infected in chicken assessed as reduction in mosquito infection at 50 mg/kg, po measured immediately by Giemsa staining based microscopic analysis relative to control. The class given is functional. Also on record: scale not given: the % may be the effect or the level left. Particulars: time 0 hrs. In a few lines:
as §1

For series [11], the system named is Plasmodium gallinaceum. As to the kind of experiment: Antimalarial activity against Plasmodium gallinaceum vectored in Aedes fluviatilis infected in chicken assessed as reduction in mosquito infection at 25 mg/kg, po measured immediately by Giemsa staining based microscopic analysis relative to control. The class given is functional. Also on record: scale not given: the % may be the effect or the level left. The settings on record: time 0 hrs. Put shortly: as §1

For series [12], the system named is Plasmodium gallinaceum. As to the kind of experiment: Antimalarial activity against Plasmodium gallinaceum vectored in Aedes fluviatilis infected in chicken assessed as reduction in oocyst number at 50 mg/kg, po measured after 4 hrs by Giemsa staining based microscopic analysis relative to control. The class given is functional. Also on record: scale not given: the % may be the effect or the level left. In a few lines: as §1

Series [13] deals with Plasmodium gallinaceum. As to the kind of experiment: Antimalarial activity against Plasmodium gallinaceum vectored in Aedes fluviatilis infected in chicken assessed as reduction in oocyst number at 25 mg/kg, po measured after 4 hrs by Giemsa staining based microscopic analysis relative to control. The class given is functional. Also on record: scale not given: the % may be the effect or the level left. Put shortly:
as §1

Series [14] concerns Plasmodium gallinaceum. As to the kind of experiment: Antimalarial activity against Plasmodium gallinaceum vectored in Aedes fluviatilis infected in chicken assessed as reduction in mosquito infection at 50 mg/kg, po measured after 4 hrs by Giemsa staining based microscopic analysis relative to control. The class given is functional. Put shortly:
as §1

Series [15] relates to Plasmodium gallinaceum. As to the kind of experiment: Antimalarial activity against Plasmodium gallinaceum vectored in Aedes fluviatilis infected in chicken assessed as reduction in mosquito infection at 25 mg/kg, po measured after 4 hrs by Giemsa staining based microscopic analysis relative to control. The class given is functional. Put shortly:
as §1

Series [16] can be described thus: Cytotoxicty against mouse J774.A1 cells assessed as cell viability at 12.5 uM incubated for 24 hrs by resazurin dye based assay (reference value: 100 %). Particulars: read-out: Activity. In a few lines: (§2)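 J774A.1 macrophages grown in DMEM with 10% FBS and 0.1% gentamycin, seeded at 1×10^5 cells/well. Exposed to compounds at 0, 12.5, 25, 50 or 100 μM for 24 h. Resazurin (10 μg/ml) added for 3 h, then fluorescence read. Run in triplicate. Viability given as percent of 0.2% DMSO-treated cells.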
Background: Alamar Blue is a resazurin reagent that responds to reducing activity.

Series [17] is described as follows: Cytotoxicty against mouse J774.A1 cells assessed as cell viability at 25 uM incubated for 24 hrs by resazurin dye based assay (reference value: 100 %). Particulars: read-out: Activity. Put shortly:
as §2

Series [18] is described as follows: Cytotoxicty against mouse J774.A1 cells assessed as cell viability at 50 uM incubated for 24 hrs by resazurin dye based assay (reference value: 100 %). The settings on record: read-out: Activity. In a few lines: as §2
Series [19] in a line: Cytotoxicty against mouse J774.A1 cells assessed as cell viability at 100 uM incubated for 24 hrs by resazurin dye based assay (reference value: 100 %). Particulars: read-out: Activity. Put shortly: as §2
For series [20], the system named is J774.A1. As to the kind of experiment: Inhibition of LPS-induced NO production in mouse J774.A1 cells incubated for 24 hrs by Griess reagent based assay. The class given is functional, cell-based. The settings on record: dose microM 0.5-25, time 24.0 hrs. In a few lines:
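Compounds made as 10 mM DMSO stocks and diluted in medium. J774A.1 cells pre-incubated with compounds at 25 μM for screening, or 0.5–25 μM for dose-response, with dexamethasone 1 μM or 0.2% DMSO as controls. Stimulated with LPS 37.5 ng/ml plus IFNγ 25 U/ml for 24 h at 37 °C, 5% CO2. Supernatant nitrite measured by Griess at 540 nm. Triplicate, mean ± SEM.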
For orientation: The Griess reaction detects nitrite, a stable product of nitric oxide.

Series [21] has as its system J774.A1. As to the kind of experiment: Inhibition of LPS-induced TNFalpha production in mouse J774.A1 cells incubated for 24 hrs by ELISA. The class given is functional, cell-based. The settings on record: dose microM 0.5-25, time 24.0 hrs. In a few lines: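 J774A.1 cells seeded at 2×10^6 cells/well. Pretreated with vehicle, dexamethasone 1 μM, or compounds at 0.5–25 μM. Stimulated with LPS 100 ng/ml for 24 h. Supernatants stored at −20 °C, then TNFα measured by sandwich ELISA in pg/mL. Triplicate, mean ± SEM.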
On the technique in general: An ELISA detects its analyte on a solid surface through an enzyme-linked reagent.

In series [22] the test system is Plasmodium gallinaceum. As to the kind of experiment: Antimalarial activity against Plasmodium gallinaceum vectored in Aedes fluviatilis infected in chicken assessed as reduction in parasite growth at 15 mg/kg, po measured immediately by Giemsa staining based microscopic analysis relative to control. Particulars: time 0 hrs. Also on record: scale not given: the % may be the effect or the level left. The class given is functional. In a few lines:
as §1

The subject of series [23] is Plasmodium gallinaceum. In words: Antimalarial activity against Plasmodium gallinaceum vectored in Aedes fluviatilis infected in chicken assessed as reduction in gametocyte stage at 15 mg/kg, po measured immediately by Giemsa staining based microscopic analysis relative to control. The class given is functional. Also on record: scale not given: the % may be the effect or the level left. Particulars: time 0 hrs. Put shortly:
as §1

Series [24] relates to Plasmodium gallinaceum. As to the kind of experiment: Antimalarial activity against Plasmodium gallinaceum vectored in Aedes fluviatilis infected in chicken assessed as reduction in oocyst number at 15 mg/kg, po measured immediately by Giemsa staining based microscopic analysis. The class given is functional. Particulars: time 0 hrs. In a few lines:
as §1

Series [25] has as its system Plasmodium gallinaceum. In words: Antimalarial activity against Plasmodium gallinaceum vectored in Aedes fluviatilis infected in chicken assessed as reduction in mosquito infection at 15 mg/kg, po measured immediately by Giemsa staining based microscopic analysis relative to control. The settings on record: time 0 hrs. The class given is functional. Also on record: scale not given: the % may be the effect or the level left. In a few lines: as §1

The test system of series [26] is Plasmodium gallinaceum. As to the kind of experiment: Antimalarial activity against Plasmodium gallinaceum vectored in Aedes fluviatilis infected in chicken assessed as reduction in oocyst number at 15 mg/kg, po measured after 4 hrs by Giemsa staining based microscopic analysis relative to control. Also on record: scale not given: the % may be the effect or the level left. The class given is functional. Put shortly: as §1

For series [27], the system named is Plasmodium gallinaceum. In words: Antimalarial activity against Plasmodium gallinaceum vectored in Aedes fluviatilis infected in chicken assessed as reduction in mosquito infection at 15 mg/kg, po measured after 4 hrs by Giemsa staining based microscopic analysis relative to control. The class given is functional. Put shortly:
as §1

With `COc1cc(NC(C)CCCNC(=O)C(F)(F)c2cc(Cl)ccc2NC(C)=O)c2ncccc2c1` (stereo not given), the IC50 in [1] was 8.4 µM. The CC50 at 24 h in [2] came to 13.6 µM. Further, in series [3], the selectivity ratio was found to be 1.6. The Activity in series [4] turned out to be 10.3%; in series [5] it was 4.7%; in series [6], 42%; in [7] it was 41%; in series [8], 166; in series [9] it was 56. Besides, the Activity stood at 95% in series [10], 89% in series [11], 81.3% in [12] and 0% in [13]. Also, the inhibition in vivo at 50 mg/kg in series [14] turned out to be 15%. For the same molecule, the inhibition in vivo at 25 mg/kg in series [15] was 5%. In addition, the viability at 24 h, 12.5 µM in series [16] is 100%. In addition, the viability at 24 h, 25 µM in [17] was 96.8%. Also, in series [18], the viability at 24 h, 50 µM is 56.2%. Also, in series [19], the viability at 24 h, 100 µM turned out to be 33.9%. Also, the inhibition entry in series [20] and in [21] was “Dose-dependent effect” in each case.
As for `COc1cc(NC(C)CCCN)c2ncccc2c1` (stereo not given) [PRIMAQUINE], in [1], the IC50 stood at 1.9 µM. Also, in [2], the CC50 at 24 h stood at 483 µM. Moreover, the selectivity ratio in series [3] worked out at 255. Besides, the Activity in [22] turned out to be 7%; in [23] it was 45%; in [24], 41; in [25], 85%; in series [26] it was 100%. For the same molecule, in series [27], the inhibition in vivo at 15 mg/kg was determined as 100%.
